The list is not random: actives were taken first. Their share in the collection is about 2.7%.
SIRT5 inh = SIRT5 desuccinylase inhibitors, primary screen, biochemical, fluorescence imaging, single point, set 5. AID 652115, 2013. Purified SirT5, succinyl-peptide AMC, trypsin-coupled fluorescence. inhibition, % at 15 µM. 330,000 tested, 1.1% active. NAD-dependent protein deacylase sirtuin-5, mitochondrial (Homo sapiens), Q9NXA8; in the data active = inhibition above about 15%; inconclusive = no clear call, values can overlap the other calls
Target sequence (Q9NXA8 whole entry, looked up): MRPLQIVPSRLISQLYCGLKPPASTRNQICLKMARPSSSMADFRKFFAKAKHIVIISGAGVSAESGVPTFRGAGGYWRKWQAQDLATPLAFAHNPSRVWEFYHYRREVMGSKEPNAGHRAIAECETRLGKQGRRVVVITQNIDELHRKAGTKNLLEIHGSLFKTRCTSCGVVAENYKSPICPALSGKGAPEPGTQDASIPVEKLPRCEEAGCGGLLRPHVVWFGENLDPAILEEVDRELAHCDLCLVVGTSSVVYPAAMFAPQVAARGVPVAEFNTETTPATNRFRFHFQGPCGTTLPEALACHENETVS
S100A4 MyoIIA = inhibitors of S100A4-myosin IIA peptide binding, primary screen, biochemical, fluorescence polarization, TAMRA-MyoIIA peptide; 360,000 tested, 0.14% active; inhibition, % at 10.7 µM; Protein S100-A4 (Homo sapiens), P26447; AID 652163, 2013;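 active = mean inhibition of at least 70% across replicates, with every replicate also reaching that level; inconclusive = mean inhibition reaches 70% but some replicates fall short; inactive = mean inhibition below 70%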
Target sequence (P26447 whole entry, looked up): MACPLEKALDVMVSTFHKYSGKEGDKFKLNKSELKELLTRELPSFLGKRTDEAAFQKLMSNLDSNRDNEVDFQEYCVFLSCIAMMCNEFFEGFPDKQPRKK
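Material: human S100A4 monomer with TAMRA-labelled myosin IIA peptide; buffer or medium: HEPES pH 7.2 with CaCl2, KCl, NaCl, DTT, Triton; compound dosing: one concentration per compound; schedule: 5 min incubation before reading; benchmarks: neutral control DMSO, positive control TFP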
DENV2 CPE = inhibitors of DENV2 cytopathic effect, primary screen, cell-based, plate reader, single concentration; DENV2-infected cells, cytopathic effect rescue; CPE inhibition, % at 9.99 µM; 350,000 tested, 1.7% active; in the data active = CPE inhibition above about 20%, passing the limit was not always enough; inconclusive = no clear call, values can overlap the other calls; tested in BHK-21 cells;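 also: 0% = median of neutral control wells and 100% = median of positive control wells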
MLL AF4-AF9 inh = inhibitors of AF4 peptide binding to AF9, primary screen, biochemical, AlphaScreen, biotin-AF4 peptide, FLAG-AF9, single point; Protein AF-9 (Homo sapiens), P42568; inhibition, % at 10 µM; 350,000 tested, 0.47% active;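 active = every replicate reaching a set inhibition limit, whatever the replicate mean, cut at about 25% in these data; inconclusive = mean inhibition reaches that limit but some replicates miss it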;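 also: 0% = plate neutral control median and 100% = total signal loss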
CaV13 ICDI inh = Disruptors of the CACNA1D IQ motif to Ca2+-dependent inactivation inhibitor domain association, primary screening, Förster resonance energy transfer in intact living …; 340,000 tested, 0.098% active; AID 743397; HEK cells, CFP/YFP FRET ICDI-IQ, plate reader, 10 min; percent FRET-ratio fall versus neutral wells; inhibition, % at 12.3 µM;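 active = mean replicate inhibition of at least 30% and at least 1% of replicates passing that level; inconclusive = only one of the two criteria is met; inactive = neither criterion is met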;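 also: 0% = median of the neutral control wells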
An asterisk follows results filed as active; ? = inconclusive; . = no result shown.

SMILES	SIRT5 inh	S100A4 MyoIIA	DENV2 CPE	MLL AF4-AF9 inh	CaV13 ICDI inh
C[C@@H]1CN([C@H](C)CO)C(=O)Cc2cc(NC(=O)CCN3CCOCC3)ccc2O[C@@H]1CN(C)CC1CC1	-2.8	4.1	2.7	-2.2	.
C[C@H]1CN([C@@H](C)CO)C(=O)c2cc(N(C)C)ccc2O[C@@H]1CN(C)Cc1ccc(Oc2ccccc2)cc1	.	-8.3	8.9	39.6*	.
COc1ccc([C@H]2N[C@]3(CCCN(Cc4ccccc4)C3=O)[C@H]3C(=O)N(C)C(=O)[C@@H]23)cc1	-4.2	-6.3	5.1	-1.6	-9.7
CN1c2ccc(-c3ccc(F)cc3)cc2[C@@H]2[C@@H](CCN2C(=O)Nc2cc(F)ccc2F)[C@@H]1CO	0.5	-11.7	-21.9	1.5	.
O=C(O)CSc1ncccc1C(=O)O	-3.5	1.5	45.6*	-1.1	-2.9
C[C@H](CO)N1C[C@H](C)[C@@H](CN(C)C(=O)CCCN(C)C)OCCCC[C@H](C)Oc2ccc(NS(=O)(=O)c3cn(C)cn3)cc2C1=O	-2.4	9.7	-8.4	-0.4	.
N#C/C(=C\c1ccc(C(=O)O)cc1)c1nc2sc3c(c2c(=O)[nH]1)CCCC3	19.9*	-2.6	0.8	-7.3	-88.3
COCCNC(=S)N1CCN(S(=O)(=O)c2ccc(Cl)s2)CC1	-2.3	1.4	44.7*	-0.8	-1.8
O=C(CN1CCOCC1)NCC[C@@H]1CC[C@@H](NC(=O)Nc2ccc(F)cc2)[C@@H](CO)O1	9.2	1.7	23.7*	0.4	.
Cc1ccc(C(=O)NCCc2cc3ccc(C)c(C)c3[nH]c2=O)cc1[N+](=O)[O-]	1.6	0.1	50.1*	-0.4	-4.3
Cc1cccn2c(=O)c3cc(C(=O)NCCN4CCOCC4)c(=N)n(CCc4ccccc4)c3nc12	.	.	.	.	34.3*
COC(=O)C1=C(C)N(Cc2ccc(Br)cc2)C(=S)NC1c1cccc(F)c1 (configuration not stated)	-0.3	0.5	25.9*	.	-1.9
Nc1ccc(C2=Nc3cccc4cccc(c34)N2)cc1	4.0	-1.1	-3.2	6.7	-4.0
CC(C)NC(=O)Nc1ccc2c(c1)C(=O)N([C@@H](C)CO)C[C@@H](C)[C@H](CN(C)S(=O)(=O)c1ccc(Cl)cc1)O2	-0.2	7.5	?	-0.2	.
C[C@@H]1CCCCO[C@@H](CN(C)C(=O)Nc2ccc(C(F)(F)F)cc2)[C@@H](C)CN([C@H](C)CO)C(=O)c2cc(NC(=O)Nc3ccc(F)cc3)ccc2O1	1.2	3.5	5.7	-5.1	.
C[C@@H]1CCCCO[C@@H](CN(C)S(=O)(=O)c2cccs2)[C@H](C)CN([C@H](C)CO)C(=O)c2cc(NC(=O)Nc3ccccc3)ccc2O1	7.5	-0.1	60.3*	2.8	.
O=C(C[C@H]1CC[C@@H](NC(=O)Cc2cccnc2)[C@H](CO)O1)Nc1ccccc1	-1.8	3.0	-4.3	-1.4	.
Cn1c(N)c(C(=O)COC(=O)Cc2ccc(Cl)c(Cl)c2)c(=O)n(C)c1=O	0.5	-0.4	57.1*	-1.3	-3.5
O=C1SCCN1N=Cc1ccc([N+](=O)[O-])o1	22.3*	-9.7	-5.6	-2.3	-7.4
C[C@@H]1CCCCO[C@H](CN(C)C(=O)Nc2ccc(C(F)(F)F)cc2)[C@H](C)CN([C@@H](C)CO)C(=O)c2cc(NS(=O)(=O)c3ccc(F)cc3)ccc2O1	0.3	-2.0	98.0*	-0.7	.
COc1ccc(CNC(=O)OC2CC3CC2[C@H]2CCCCN2C3=O)cc1 (some centres not stated)	0.5	-0.6	-3.4	3.0	-5.2
CO[C@@H]1CN(C)C(=O)c2ccc(NC(=O)c3ccc(F)cc3)cc2OC[C@H](C)N(C(=O)CC2CC2)C[C@H]1C	0.5	117.2*	0.3	0.0	.
Cc1ccc(S(=O)(=O)NCC(=O)N2CCC(C)CC2)cc1	-1.3	-5.8	-9.4	48.4*	-5.7
C[C@@H]1CN([C@@H](C)CO)C(=O)c2cc(-c3cccc(F)c3)cnc2O[C@@H]1CN(C)S(=O)(=O)c1cccc(F)c1	-6.8	0.5	1.6	-0.7	.
C[C@H]1CN([C@@H](C)CO)C(=O)c2cc(NC(=O)Nc3cccc4ccccc34)ccc2O[C@H]1CN(C)C(=O)Nc1ccc(F)cc1	0.9	-4.6	-10.8	1.4	.
SMILES	SIRT5 inh	S100A4 MyoIIA	DENV2 CPE	MLL AF4-AF9 inh	CaV13 ICDI inh
N#Cc1cccc(-c2ccc(C3[C@H]4CNC[C@@H]3N4Cc3cc(-c4ccccc4)on3)cc2)c1 (some centres not stated)	-5.1	2.4	1.4	-6.2	.
Cc1ccc(NC(=O)COC(=O)CNC(=O)C2CCCCC2)cc1S(=O)(=O)N(C)C	.	33.1	-3.6	-0.2	-5.8
CC1CN(C(=O)/C(C#N)=C2\N=C(NC(=O)c3ccccc3Cl)c3ccccc32)CC(C)O1 (configuration not stated)	21.0*	0.2	0.9	-0.3	-2.8
Cc1ccc(S(=O)(=O)N2CCOCC2)cc1NC(=O)COC(=O)c1n[nH]c(=O)c2ccccc12	16.5*	3.2	-3.1	-1.4	-2.4
O=C(C[C@H]1C[C@H]2c3cc(NS(=O)(=O)c4ccc(F)cc4)ccc3O[C@H]2[C@H](CO)O1)NCCN1CCCCC1	-0.6	14.4	-3.3	5.5	.
C[C@H](CO)N1C[C@H](C)[C@H](CN(C)C(=O)CN(C)C)Oc2ncc(C#Cc3ccccc3)cc2C1=O	-1.7	27.3	50.6*	11.6	.
Cc1cc(NC(=O)c2ccccc2Cl)c(C(C)C)cc1O	.	.	.	.	-4.6
NC(Cc1ccc(C(F)(F)F)cc1)c1csc(Nc2cc(Oc3ccccc3)ncn2)n1 (configuration not stated)	0.6	-5.1	18.3	1.7	-6.1
COc1ccc(Cl)cc1C(=O)Nc1cc(=O)n(C)c(=O)n1C	-0.5	-12.0	1.2	49.0*	-5.7
CN1C(=O)c2cc(NC(=O)C3CCCCC3)ccc2OC[C@@H]2O[C@@H](CC(=O)NCC3CCCCC3)CC[C@@H]21	1.5	-1.4	-5.7	-3.0	.
CC(C)(C)c1cc(NCCCn2ccnc2)n2ncc(-c3ccccc3)c2n1	-2.0	1.1	-16.0	?	-16.5
Cc1ccc(N2CC(C(=O)N3CCN(c4ccccn4)CC3)CC2=O)cc1 (configuration not stated)	-0.9	17.2	1.8	0.0	-1.4
Cc1cccn2c(=O)c3cc(C(N)=S)c(=N)n(CCCOC(C)C)c3nc12	.	.	.	.	33.9*
CN(C)C(=O)[C@@]1(Cc2ccccc2)N=C(c2ccc(OCCCO)cc2)O[C@H]1c1ccccc1	-3.5	-2.1	.	4.8	.
CCOc1ccc(S(=O)(=O)Nc2cccc(C)c2)c2cccnc12	17.9*	-2.1	1.9	0.3	-3.4
COc1cccc(S(=O)(=O)Nc2ccc3c(c2)[C@@H]2C[C@@H](CC(=O)NCc4cccc(F)c4)O[C@@H](CO)[C@@H]2O3)c1	4.1	6.9	-4.8	3.4	.
